Tests used:
Pichia sporocuriosa [1] = experiment: Fungicidal activity against Issatchenkia hanoiensis MTCC 4755 after 24 hrs by serial dilution method; type: functional; conditions: MTCC 4755, 24 h
Candida albicans [2] = experiment: Fungicidal activity against Candida albicans MTCC 7315 after 24 hrs by serial dilution method; type: functional; conditions: MTCC 7315, 24 h
Staphylococcus aureus [3] = experiment: Antimicrobial activity against Staphylococcus aureus MTCC 96 assessed as growth inhibition after 24 hrs by agar well diffusion method; type: functional; conditions: MTCC 96, 24 h
Escherichia coli [4] = experiment: Bactericidal activity against Escherichia coli MTCC 739 after 24 hrs by serial dilution method; type: functional; conditions: MTCC 739, 24 h
Candida albicans [5] = experiment: Fungicidal activity against Candida albicans MTCC 183 after 24 hrs by serial dilution method; type: functional; conditions: MTCC 183, 24 h
Bacillus subtilis [6] = experiment: Antimicrobial activity against Bacillus subtilis MTCC 121 assessed as growth inhibition after 24 hrs by agar well diffusion method; type: functional; conditions: MTCC 121, 24 h
Staphylococcus aureus [7] = experiment: Bactericidal activity against Staphylococcus aureus MLS16 MTCC 2940 after 24 hrs by serial dilution method; type: functional; conditions: MLS16 MTCC 2940, 24 h
Candida albicans [8] = experiment: Fungicidal activity against Candida albicans MTCC 1637 after 24 hrs by serial dilution method; type: functional; conditions: MTCC 1637, 24 h
Pseudomonas aeruginosa = experiment: Antimicrobial activity against Pseudomonas aeruginosa MTCC 2453 assessed as growth inhibition after 24 hrs by agar well diffusion method; type: functional; conditions: MTCC 2453, 24 h
Nakaseomyces glabratus [9] = experiment: Antimicrobial activity against Candida glabrata MTCC 3019 assessed as growth inhibition after 24 hrs by agar well diffusion method; type: functional; conditions: MTCC 3019, 24 h
Raoultella planticola [10] = experiment: Antimicrobial activity against Klebsiella planticola MTCC 530 assessed as growth inhibition after 24 hrs by agar well diffusion method; type: functional; conditions: MTCC 530, 24 h
[Candida] aaseri [11] = Fungicidal activity against Candida aaseri MTCC 1962 after 24 hrs by serial dilution method; type: functional; conditions: Yamadazyma aaseri, MTCC 1962, 24 h
Candida albicans [12] = experiment: Fungicidal activity against Candida albicans MTCC 854 after 24 hrs by serial dilution method; type: functional; conditions: MTCC 854, 24 h
Staphylococcus aureus [13] = experiment: Bactericidal activity against Staphylococcus aureus MTCC 96 after 24 hrs by serial dilution method; type: functional; conditions: MTCC 96, 24 h
Candida albicans [14] = experiment: Fungicidal activity against Candida albicans MTCC 3958 after 24 hrs by serial dilution method; type: functional; conditions: MTCC 3958, 24 h
Candida albicans [15] = experiment: Fungicidal activity against Candida albicans MTCC 4748 after 24 hrs by serial dilution method; type: functional; conditions: MTCC 4748, 24 h
Staphylococcus aureus [16] = experiment: Antimicrobial activity against Staphylococcus aureus MLS16 MTCC 2940 assessed as growth inhibition after 24 hrs by agar well diffusion method; type: functional; conditions: MLS16 MTCC 2940, 24 h
Candida parapsilosis [17] = experiment: Antimicrobial activity against Candida parapsilosis MTCC 1744 assessed as growth inhibition after 24 hrs by agar well diffusion method; type: functional; conditions: Lodderomyces parapsilosis, MTCC 1744, 24 h
Micrococcus luteus [18] = experiment: Bactericidal activity against Micrococcus luteus MTCC 2470 after 24 hrs by serial dilution method; type: functional; conditions: MTCC 2470, 24 h
Pichia sporocuriosa [19] = experiment: Antimicrobial activity against Issatchenkia hanoiensis MTCC 4755 assessed as growth inhibition after 24 hrs by agar well diffusion method; type: functional; conditions: MTCC 4755, 24 h
Candida albicans [20] = experiment: Antimicrobial activity against Candida albicans MTCC 3018 assessed as growth inhibition after 24 hrs by agar well diffusion method; type: functional; conditions: MTCC 3018, 24 h
Candida albicans [21] = experiment: Antimicrobial activity against Candida albicans MTCC 227 assessed as growth inhibition after 24 hrs by agar well diffusion method; type: functional; conditions: MTCC 227, 24 h
Candida albicans [22] = experiment: Antimicrobial activity against Candida albicans MTCC 854 assessed as growth inhibition after 24 hrs by agar well diffusion method; type: functional; conditions: MTCC 854, 24 h
Bacillus subtilis [23] = experiment: Bactericidal activity against Bacillus subtilis MTCC 121 after 24 hrs by serial dilution method; type: functional; conditions: MTCC 121, 24 h
Escherichia coli [24] = experiment: Antimicrobial activity against Escherichia coli MTCC 739 assessed as growth inhibition after 24 hrs by agar well diffusion method; type: functional; conditions: MTCC 739, 24 h
Candida parapsilosis [25] = experiment: Fungicidal activity against Candida parapsilosis MTCC 1744 after 24 hrs by serial dilution method; type: functional; conditions: Lodderomyces parapsilosis, MTCC 1744, 24 h
Candida albicans [26] = experiment: Antimicrobial activity against Candida albicans MTCC 183 assessed as growth inhibition after 24 hrs by agar well diffusion method; type: functional; conditions: MTCC 183, 24 h
Candida albicans [27] = experiment: Fungicidal activity against Candida albicans MTCC 227 after 24 hrs by serial dilution method; type: functional; conditions: MTCC 227, 24 h
Candida albicans [28] = experiment: Antimicrobial activity against Candida albicans MTCC 3958 assessed as growth inhibition after 24 hrs by agar well diffusion method; type: functional; conditions: MTCC 3958, 24 h
Nakaseomyces glabratus [29] = experiment: Fungicidal activity against Candida glabrata MTCC 3019 after 24 hrs by serial dilution method; type: functional; conditions: MTCC 3019, 24 h
Candida albicans [30] = experiment: Fungicidal activity against Candida albicans MTCC 3018 after 24 hrs by serial dilution method; type: functional; conditions: MTCC 3018, 24 h
Candida albicans [31] = experiment: Fungicidal activity against Candida albicans MTCC 3017 after 24 hrs by serial dilution method; type: functional; conditions: MTCC 3017, 24 h
Staphylococcus aureus [32] = experiment: Antibiofilm activity against Staphylococcus aureus MTCC 96 after 24 hrs by crystal violet staining based assay; type: functional, organism-based; conditions: MTCC 96, 24 h
In short: (§1)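 Biofilm inhibition tested for amine esters and esterquats. IC50 values (µg/mL) are the mean of three determinations, with ciprofloxacin as reference.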

Candida albicans [33] = experiment: Antimicrobial activity against Candida albicans MTCC 7315 assessed as growth inhibition after 24 hrs by agar well diffusion method; type: functional; conditions: MTCC 7315, 24 h
Bacillus subtilis [34] = experiment: Antibiofilm activity against Bacillus subtilis MTCC 121 after 24 hrs by crystal violet staining based assay; type: functional, organism-based; conditions: MTCC 121, 24 h; in short: as §1
Candida albicans [35] = experiment: Antimicrobial activity against Candida albicans MTCC 1637 assessed as growth inhibition after 24 hrs by agar well diffusion method; type: functional; conditions: MTCC 1637, 24 h
[Candida] aaseri [36] = Antimicrobial activity against Candida aaseri MTCC 1962 assessed as growth inhibition after 24 hrs by agar well diffusion method; type: functional; conditions: Yamadazyma aaseri, MTCC 1962, 24 h
Micrococcus luteus [37] = experiment: Antimicrobial activity against Micrococcus luteus MTCC 2470 assessed as growth inhibition after 24 hrs by agar well diffusion method; type: functional; conditions: MTCC 2470, 24 h
Pichia kudriavzevii [38] = experiment: Fungicidal activity against Candida krusei MTCC 3020 after 24 hrs by serial dilution method; type: functional; conditions: MTCC 3020, 24 h
Micrococcus luteus [39] = experiment: Antibiofilm activity against Micrococcus luteus MTCC 2470 after 24 hrs by crystal violet staining based assay; type: functional, organism-based; conditions: MTCC 2470, 24 h; in short: as §1
Raoultella planticola [40] = experiment: Bactericidal activity against Klebsiella planticola MTCC 530 after 24 hrs by serial dilution method; type: functional; conditions: MTCC 530, 24 h
Candida albicans [41] = experiment: Antimicrobial activity against Candida albicans MTCC 3017 assessed as growth inhibition after 24 hrs by agar well diffusion method; type: functional; conditions: MTCC 3017, 24 h
Staphylococcus aureus [42] = experiment: Antibiofilm activity against Staphylococcus aureus MLS16 MTCC 2940 after 24 hrs by crystal violet staining based assay; type: functional, organism-based; conditions: MLS16 MTCC 2940, 24 h; in short: as §1
Candida albicans [43] = experiment: Antimicrobial activity against Candida albicans MTCC 4748 assessed as growth inhibition after 24 hrs by agar well diffusion method; type: functional; conditions: MTCC 4748, 24 h
Pichia kudriavzevii [44] = experiment: Antimicrobial activity against Candida krusei MTCC 3020 assessed as growth inhibition after 24 hrs by agar well diffusion method; type: functional; conditions: MTCC 3020, 24 h

MIC (Staphylococcus aureus [3]): 3.9 µg/mL
MIC (Bacillus subtilis [6]): 7.8 µg/mL
MIC (Pseudomonas aeruginosa): > 125 µg/mL
MIC (Nakaseomyces glabratus [9]): 31.2 µg/mL
MIC (Staphylococcus aureus [16]): 7.8 µg/mL
MIC (Candida parapsilosis [17]): 62.5 µg/mL
MIC (Pichia sporocuriosa [19]): 31.2 µg/mL
MIC (Candida albicans [20]): 31.2 µg/mL
MIC (Candida albicans [21]): 15.6 µg/mL
MIC (Candida albicans [22]): 15.6 µg/mL
MIC (Escherichia coli [24]): > 125 µg/mL
MIC (Candida albicans [26]): 31.2 µg/mL
MIC (Candida albicans [28]): 31.2 µg/mL
IC50 (Staphylococcus aureus [32]): 3.2 µg/mL
MIC (Candida albicans [33]): 15.6 µg/mL
IC50 (Bacillus subtilis [34]): 4.6 µg/mL
MIC (Candida albicans [35]): 31.2 µg/mL
MIC ([Candida] aaseri [36]): 15.6 µg/mL
MIC (Micrococcus luteus [37]): 3.9 µg/mL
IC50 (Micrococcus luteus [39]): 2 µg/mL
MIC (Candida albicans [41]): 15.6 µg/mL
IC50 (Staphylococcus aureus [42]): 4.8 µg/mL
MIC (Candida albicans [43]): 15.6 µg/mL
MIC (Pichia kudriavzevii [44]): 31.2 µg/mL
Compound: CCCCCCCC[N+](C)(CCCCCCCC)CCCCCCCCCCC(=O)OC.[Cl-]
MFC (Pichia sporocuriosa [1]): 31.2 µg/mL
MFC (Candida albicans [2]): 15.6 µg/mL
MBC (Escherichia coli [4]): > 125 µg/mL
MFC (Candida albicans [5]): 31.2 µg/mL
MBC (Staphylococcus aureus [7]): 15.6 µg/mL
MFC (Candida albicans [8]): 62.5 µg/mL
MIC (Raoultella planticola [10]): 31.2 µg/mL
MFC ([Candida] aaseri [11]): 31.2 µg/mL
MFC (Candida albicans [12]): 31.2 µg/mL
MBC (Staphylococcus aureus [13]): 15.6 µg/mL
MFC (Candida albicans [14]): 31.2 µg/mL
MFC (Candida albicans [15]): 31.2 µg/mL
MBC (Micrococcus luteus [18]): 7.8 µg/mL
MBC (Bacillus subtilis [23]): 15.6 µg/mL
MFC (Candida parapsilosis [25]): 31.2 µg/mL
MFC (Candida albicans [27]): 31.2 µg/mL
MFC (Nakaseomyces glabratus [29]): 31.2 µg/mL
MFC (Candida albicans [30]): 31.2 µg/mL
MFC (Candida albicans [31]): 31.2 µg/mL
MFC (Pichia kudriavzevii [38]): 31.2 µg/mL
MBC (Raoultella planticola [40]): > 125 µg/mL
